Source: ChEMBL document CHEMBL2401730, “The macrocyclic peptide natural product CJ-15,208 is orally active and prevents reinstatement of extinguished cocaine-seeking behavior” (J Nat Prod, 2013)
The source made the active and inactive calls. Where a SMILES comes first, the peptide text is derived from it. [ ]: non-standard residue; d: D form.

How the values were obtained:
[1] = test system: Mus musculus; assay: Prevention of cocaine-induced reinstatement of extinguished cocaine seeking behavior in C57BL/6J mouse at 30 to 60 mg/kg, po qd for 2 days followed by additional cycle of cocaine place conditioning at 30 mins post last dose measured on day 3; assay type: functional, organism-based
Procedure, shortened: (§1)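 Counterbalanced CPP: four days of saline (30 min confinement), then cocaine 10 mg/kg sc 4 h later in the opposite compartment. Extinction followed over 3 weeks of twice-weekly tests. Oral 1:1:8 vehicle or 30/60 mg/kg given days 28-29, then either forced swim 3 h later or cocaine conditioning 30 min after day-29 dose. Place preference tested day 30 over 30 min; 12-16 mice/group; ANOVA/Tukey HSD.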

[2] = test system: Mus musculus; assay: Prevention of stress-induced reinstatement of extinguished cocaine cocaine seeking behavior in C57BL/6J mouse at 30 mg/kg, po qd for 2 days measured 3 hrs post last dose by forced swim test; assay type: functional, organism-based; design: dose 30 mg/kg; procedure, shortened: as §1
[3] = test system: Mus musculus; assay: Prevention of stress-induced reinstatement of extinguished cocaine seeking behavior in C57BL/6J mouse at 60 mg/kg, po qd for 2 days measured 3 hrs post last dose by forced swim test; assay type: functional, organism-based; design: dose 60 mg/kg; procedure, shortened: as §1
[4] = test system: Mus musculus; assay: Neurotoxicity in C57BL/6J mouse assessed as sedative effect at 10 to 60 mg/kg, po after 60 mins by rotarod test; assay type: toxicity, organism-based; design: dose 10-60 mg/kg, route oral; details: in vivo, 1 h
Procedure, shortened: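 Seven habituation trials, with the last used as baseline. Male C57BL/6J mice then received oral vehicle (1:1:8) or 10 or 60 mg/kg; the U50,488 comparator was given 10 mg/kg ip. Accelerating rotorod (0-20 rpm, 180 s maximum) over 60 min. Latency to fall expressed as % change from baseline; 7-8 mice/group; two-way ANOVA.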

[5] = test system: Mus musculus; assay: Antagonist activity at kappa opioid receptor in po dosed C57BL/6J mouse assessed as inhibition of icv dosed U50,488-induced antinociception effect incubated for 3 hrs prior to testing by warm water tail withdrawal assay; assay type: functional, organism-based
Procedure, shortened: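 Male C57BL/6J mice (20-25 g) given test agent orally in 1:1:8 ethanol/Tween 80/saline; 3 h later U50,488 given ip (10 mg/kg, in saline) or icv (30 nmol), with tail-withdrawal testing in 55 °C water 40 or 20 min afterwards, respectively. 15 s cut-off; % antinociception calculated from baseline latency. 8 mice/group; one-way ANOVA with Tukey HSD.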

[6] = test system: Mus musculus; assay: Antinociceptive activity in C57BL/6J mouse at 60 mg/kg, po after 140 mins by warm water tail withdrawal assay; assay type: functional, organism-based; design: dose 60 mg/kg
Procedure, shortened: (§2)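 Adult male C57BL/6J mice (20-25 g); baseline tail-withdrawal latency in 55 °C water measured, then oral dosing in 1:1:8 ethanol/Tween 80/0.9% saline vehicle. Latency re-measured repeatedly over time, 15 s cut-off. %antinociception = 100×(test−control)/(15−control). ED50 with 95% CI; 7-24 mice/group; repeated-measures ANOVA at 10 min intervals for hour 1 and hour 2.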

[7] = test system: Mus musculus; assay: Antinociceptive activity in C57BL/6J mouse at 1 to 30 mg/kg, po after 120 mins by warm water tail withdrawal assay; assay type: functional, organism-based; procedure, shortened: as §2
[8] = test system: Mus musculus; assay: Antinociceptive activity in C57BL/6J mouse at 0.3 mg/kg, po after 60 mins by warm water tail withdrawal assay; assay type: functional, organism-based; design: dose 0.3 mg/kg; procedure, shortened: as §2
[9] = test system: Mus musculus; assay: Antinociceptive activity in C57BL/6J mouse at 1 to 60 mg/kg, po after 60 mins by warm water tail withdrawal assay; assay type: functional, organism-based; procedure, shortened: as §2
[10] = test system: Mus musculus; assay: Antinociceptive activity in po dosed C57BL/6J mouse after 40 mins by warm water tail withdrawal assay; assay type: functional; procedure, shortened: as §2
[11] = test system: Mus musculus; assay: Antagonist activity at kappa opioid receptor in po dosed C57BL/6J mouse assessed as inhibition of ip dosed U50,488-induced antinociception effect incubated for 3 hrs prior to testing by warm water tail withdrawal assay

`O=C1N[C@@H](Cc2ccccc2)C(=O)N2CCC[C@@H]2C(=O)N[C@@H](Cc2ccccc2)C(=O)N[C@H]1Cc1c[nH]c2ccccc12` (cyclo(FWF[dP])) was tested, and the Activity [1] was “Active”, the Activity [2] was “inactive” and the Activity [3] was “Active”. The Activity [4] was “Non-toxic”, the inhibition [5] was “Dose-dependent effect” and the Activity [6] was “Active”. The Activity [7] was “inactive”, the Activity [8] was “inactive” and the Activity [9] was “Active”. The ED50 [10] was 3.49 mg/kg and the inhibition [11] was “Dose-dependent effect”.
